Source: ChEMBL document CHEMBL1141286, “Benzochromenones from the marine crinoid Comantheria rotula inhibit hypoxia-inducible factor-1 (HIF-1) in cell-based reporter assays and differentially suppress the growth of certain tumor cell lines” (J Nat Prod, 2007)
pIC50: −log10 of the molar value. Active and inactive are the calls of the source. No cut-off for these calls is given here.

Columns and labels:
T47D [1] = experiment: Inhibition of 1,10-phenanthroline-induced VEGF protein secretion in human T47D cells at 10 uM after 16 hrs by ELISA; format: functional, cell-based
Method in brief: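 T47D cells stimulated with 1,10-phenanthroline, compound at 10 μM; secreted VEGF in conditioned media by ELISA, normalized to cell-lysate protein.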

[2] = target: Hypoxia inducible factors; HIF-1-alpha, HIF-2-alpha (Homo sapiens, UniProt Q16665+Q99814); experiment: Inhibition of HIF1 activation in human T47D cells by TK-luciferase assay; format: cell-based
Method in brief: (§1)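 HIF-1 reporter (pHRE-TK-Luc) assays in transfected PC-3 or T47D cells; HIF-1 induced by hypoxia or by the hypoxia mimetic 1,10-phenanthroline (10 μM); compounds at half-log concentrations; luciferase activity measured; IC50 from experiments in triplicate.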

[3] = Inhibition of HIF1 activation in PC3 cells by TK-luciferase assay; format: cell-based; settings: Homo sapiens, PC-3; method in brief: as §1
T47D [4] = experiment: Inhibition of hypoxia induced VEGF protein secretion in human T47D cells at 10 uM after 16 hrs by ELISA; format: functional; parameters: scale not given: the % may be the effect or the level left
Method in brief: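 Exponentially growing T47D cells exposed to hypoxia (1% O2) with compound (10 μM) for 16 hr; secreted VEGF protein in conditioned media by ELISA, normalized to protein in cell lysates (micro BCA).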

[5] = Inhibition of 1,10-phenanthroline-induced HIF1 activation in T47D cells by TK-luciferase assay; format: cell-based; settings: Homo sapiens; method in brief: as §1
[6] = Inhibition of 1,10-phenanthroline-induced HIF1 activation in PC3 cells by TK-luciferase assay; format: cell-based; settings: Homo sapiens, PC-3; method in brief: as §1
[7] = DPPH radical scavenging activity relative to Trolox; format: functional; parameters: concentration or dose not given beside the values
Method in brief: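 Compounds were made up as DMSO stocks and diluted in isopropanol to a final 10 μM. Each was mixed with DPPH in isopropanol at 10 μM or 30 μM DPPH, and absorbance was read at 515 nm. Scavenging was calculated as [1 − OD515(compound)/OD515(control)] × 100, then expressed as a percentage of Trolox activity. One experiment was run in triplicate.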

[8] = Inhibition of luciferase at 30 uM
Method in brief: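 Purified recombinant firefly luciferase (QuantiLum, 46.8 μg mL−1) mixed with compound in passive lysis buffer containing BSA (1 mg mL−1); equal volume of luciferase substrate added, light output read; percentage inhibition relative to DMSO control; concentration-response curves up to 30 μM.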

IC50 [2] [µM] | pIC50 [3] | pIC50 [5] | pIC50 [6] | inhibition [8] [%] | SMILES | Activity (T47D [1]) | Activity (T47D [4]) [%] | Activity [7] [%]
3 | < 5.00 | 5.52 | < 5.00 |  | CCCc1cc(=O)c2c(O)cc3cc(O)cc(OC)c3c2o1 [COMAPARVIN] | inactive | 27 | 
2.7 | 5.49 | 5.72 | 5.43 | 48 | CCCc1cc(=O)c2c(OC)c3c(OC)cc(O)cc3cc2o1 [NEOCOMANTHERIN] | inactive |  | 40
